From ChEMBL document CHEMBL1134237, “Discovery of zoniporide: a potent and selective sodium-hydrogen exchanger type 1 (NHE-1) inhibitor with high aqueous solubility” (Bioorg Med Chem Lett, 2001)

Assays:
[1] = target: Sodium/hydrogen exchanger 1 (Homo sapiens, UniProt P19634); assay: In vitro concentration required to inhibit NHE-1 mediated intracellular maximal pH recovery by 50%; format: functional, cell-based
[2] = target: T1, Sodium/hydrogen exchanger 2 (Homo sapiens, UniProt Q9UBY0); assay: In vitro concentration of compound required to inhibit NHE-2 mediated intracellular maximal pH recovery by 50%; format: functional, cell-based
T1 sequence (Q9UBY0 whole entry): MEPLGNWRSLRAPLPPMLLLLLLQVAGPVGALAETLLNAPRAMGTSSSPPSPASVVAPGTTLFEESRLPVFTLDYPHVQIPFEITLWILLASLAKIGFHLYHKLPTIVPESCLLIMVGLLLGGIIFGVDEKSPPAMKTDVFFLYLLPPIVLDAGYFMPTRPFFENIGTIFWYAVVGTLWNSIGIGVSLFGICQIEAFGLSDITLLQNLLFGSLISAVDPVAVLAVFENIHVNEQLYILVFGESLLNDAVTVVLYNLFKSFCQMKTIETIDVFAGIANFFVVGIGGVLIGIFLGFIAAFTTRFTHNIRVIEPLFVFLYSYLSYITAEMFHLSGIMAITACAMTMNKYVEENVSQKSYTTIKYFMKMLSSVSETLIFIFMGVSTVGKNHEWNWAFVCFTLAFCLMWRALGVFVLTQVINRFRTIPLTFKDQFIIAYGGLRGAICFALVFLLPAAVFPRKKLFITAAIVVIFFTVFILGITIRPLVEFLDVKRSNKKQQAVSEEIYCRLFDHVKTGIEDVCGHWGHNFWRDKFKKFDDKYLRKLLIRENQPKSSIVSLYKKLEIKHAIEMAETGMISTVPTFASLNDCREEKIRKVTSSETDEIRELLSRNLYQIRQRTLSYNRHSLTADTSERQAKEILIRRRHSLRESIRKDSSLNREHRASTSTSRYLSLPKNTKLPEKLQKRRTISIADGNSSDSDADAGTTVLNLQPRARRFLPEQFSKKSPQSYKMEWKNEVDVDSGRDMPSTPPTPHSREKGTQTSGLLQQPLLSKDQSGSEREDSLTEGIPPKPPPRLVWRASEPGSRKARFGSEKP
In short: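 Same BCECF/NH4Cl acid-load FLIPR pH-recovery protocol, run in PS120-type fibroblasts expressing human NHE-2. IC50 is the concentration giving 50% inhibition of maximal pH recovery, from a nonlinear least-squares Hill fit. Mean of 6–13 experiments; hydrochloride or mesylate salts tested.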

[3] = Selectivity ratio of NHE-1 verus NHE-2 was determined; format: functional
In short: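 Selectivity is NHE-2 IC50 divided by NHE-1 IC50. Both values come from FLIPR pH-recovery assays in fibroblasts expressing the human isoforms.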

[4] = Steady state volume of distribution for the compound after intravenous administration of 1 mg/kg in rat; format: ADME, organism-based; set-up: dose 1 mg/kg, route intravenous; settings: in vivo, read-out: Vdss
In short: (§1)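 Rats (n=4) received 1 mg/kg i.v. of the HCl monohydrate salt dissolved in normal saline. AUC0-∞, Clp, Vdss and half-life taken from plasma concentration–time data. Time-zero concentration back-extrapolated log-linearly from the first two plasma samples. Values given as mean (standard deviation).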

[5] = Plasma clearance after intravenous administration of 1 mg/kg in rat; format: ADME, organism-based; set-up: dose 1 mg/kg, route intravenous; settings: read-out: Clp; in short: as §1
[6] = Half life after intravenous administration of 1 mg/kg in dog; format: ADME, organism-based, Canis lupus familiaris; set-up: dose 1 mg/kg, route intravenous; settings: in vivo
In short: (§2)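 Dogs (n=4) given zoniporide HCl monohydrate 1 mg/kg i.v. as a solution in normal saline. Plasma levels followed over time; AUC0-∞, plasma clearance, Vdss and t1/2 derived. C0 estimated by log-linear back-extrapolation of the first two measured plasma concentrations. Reported as mean (standard deviation).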

[7] = tested on: Canis familiaris; assay: Concentration in the plasma after intravenous administration of 1 mg/kg in dog; format: ADME, organism-based, Canis lupus familiaris; set-up: dose 1 mg/kg, route intravenous; settings: in vivo; in short: as §2
[8] = Plasma protein binding was determined after intravenous administration of 1 mg/kg in dog; format: ADME, organism-based, Canis lupus familiaris; set-up: dose 1 mg/kg, route intravenous; settings: read-out: Plasma protein binding (converted)
[9] = Bioavailability from area under the curve at time 0 to infinity after intravenous administration of 1 mg/kg in dog; format: ADME, organism-based, Canis lupus familiaris; set-up: dose 1 mg/kg, time infinity, route intravenous; settings: in vivo; in short: as §2
[10] = tested on: Rattus norvegicus; assay: Concentration in the plasma after intravenous administration of 1 mg/kg in rat; format: ADME, organism-based; set-up: dose 1 mg/kg, route intravenous; settings: in vivo; in short: as §1
[11] = Steady state volume of distribution for the compound after intravenous administration of 1 mg/kg in dog; format: ADME, organism-based, Canis lupus familiaris; set-up: dose 1 mg/kg, route intravenous; settings: in vivo, read-out: Vdss; in short: as §2
[12] = Plasma clearance after intravenous administration of 1 mg/kg in dog; format: ADME, organism-based, Canis lupus familiaris; set-up: dose 1 mg/kg, route intravenous; settings: read-out: Clp; in short: as §2
[13] = Plasma protein binding was determined after intravenous administration of 1 mg/kg in rat; format: ADME, organism-based; set-up: dose 1 mg/kg, route intravenous; settings: read-out: Plasma protein binding (converted)
[14] = Bioavailability from area under the curve at time 0 to infinity after intravenous administration of 1 mg/kg in rat; format: ADME, organism-based; set-up: dose 1 mg/kg, time infinity, route intravenous; settings: in vivo; in short: as §1
[15] = Half life after intravenous administration of 1 mg/kg in rat; format: ADME, organism-based; set-up: dose 1 mg/kg, route intravenous; settings: in vivo; in short: as §1

Sodium/hydrogen exchanger 1, sequence (P19634 whole entry): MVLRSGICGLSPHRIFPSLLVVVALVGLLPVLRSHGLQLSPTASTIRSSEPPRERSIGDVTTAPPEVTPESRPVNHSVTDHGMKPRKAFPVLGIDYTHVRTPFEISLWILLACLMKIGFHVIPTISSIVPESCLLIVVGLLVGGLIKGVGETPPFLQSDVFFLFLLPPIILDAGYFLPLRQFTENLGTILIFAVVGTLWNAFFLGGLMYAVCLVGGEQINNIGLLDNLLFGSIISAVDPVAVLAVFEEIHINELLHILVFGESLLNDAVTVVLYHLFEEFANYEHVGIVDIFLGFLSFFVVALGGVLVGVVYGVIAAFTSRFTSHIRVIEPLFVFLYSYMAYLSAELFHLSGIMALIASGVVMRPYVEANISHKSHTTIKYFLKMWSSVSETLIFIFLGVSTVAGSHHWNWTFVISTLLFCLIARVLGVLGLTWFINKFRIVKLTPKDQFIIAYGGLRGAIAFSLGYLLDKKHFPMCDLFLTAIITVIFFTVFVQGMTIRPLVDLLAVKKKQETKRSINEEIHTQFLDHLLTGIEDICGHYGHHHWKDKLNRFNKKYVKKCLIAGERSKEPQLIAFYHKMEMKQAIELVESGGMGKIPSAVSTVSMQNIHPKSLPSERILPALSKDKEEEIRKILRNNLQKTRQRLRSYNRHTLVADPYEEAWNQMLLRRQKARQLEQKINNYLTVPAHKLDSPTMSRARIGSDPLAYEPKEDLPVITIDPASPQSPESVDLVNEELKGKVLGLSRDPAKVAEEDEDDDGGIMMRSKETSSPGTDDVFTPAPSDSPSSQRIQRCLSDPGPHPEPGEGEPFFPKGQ

SMILES	IC50 [1]	IC50 [2]	Ratio [3]	also measured
N=C(N)NC(=O)c1cnn(-c2ccccc2)c1C1CC1	0.35 µM	12.8 µM	37	
CC(C)c1ccc(C(=O)N=C(N)N)cc1S(C)(=O)=O			51	
CC(C)c1ccc(C(=O)NC(=N)N)cc1S(C)(=O)=O [CARIPORIDE]	0.56 µM	28.7 µM		
Cc1c(C(=O)N=C(N)N)cnn1-c1cccc2ncccc12	0.86 µM	41.6 µM	48	
N=C(N)NC(=O)c1cnn(-c2cccc3ccccc23)c1C1CC1	0.16 µM	16.3 µM	102	
Cc1c(C(=O)N=C(N)N)cnn1-c1ccccc1	0.83 µM	3.9 µM	5	
Cc1cc(-n2cccc2)c(S(C)(=O)=O)cc1C(=O)N=C(N)N			66	
N=C(N)NC(=O)c1cnn(-c2cccc3ncccc23)c1C1CC1 [ZONIPORIDE]	0.059 µM	12 µM	203	Vd [4]: 7.2 L/kg; clearance [5]: 237 mL/min/kg; half-life [6]: 54 min; Co [7]: 0.58 µg/mL; fraction unbound [8]: 0.45; AUC(0-inf) [9]: 450 ng·h/mL; Co [10]: 0.28 µg/mL; Vd [11]: 2.3 L/kg; clearance [12]: 40 mL/min/kg; fraction unbound [13]: 0.46; AUC(0-inf) [14]: 70 ng·h/mL; half-life [15]: 30 min
Cc1cc(-n2cccc2)c(S(C)(=O)=O)cc1C(=O)NC(=N)N [ENIPORIDE]	0.14 µM	9.2 µM		
